Assay results from ChEMBL document CHEMBL1124947, “Cationic antiprotozoal drugs. Trypanocidal activity of 2-(4'-formylphenyl)imidazo[1,2-a]pyridinium guanylhydrazones and related derivatives of quaternary heteroaromatic compounds” (J Med Chem, 1990).

How the values were obtained:
[1] = tested on: Mus musculus; experiment: Trypanocidal Activity at I.C.E. value 0.30 when administered perorally.; assay type: functional
[2] = tested on: Mus musculus; experiment: Trypanocidal Activity at I.C.E. value 0.85 when administered subcutaneously.; assay type: functional
In short: (§1)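 Mice, in groups of five per dose, were given a standard inoculum of blood-stage T. rhodesiense that is lethal to all untreated controls, then dosed subcutaneously. Usually 11 dose levels were used (2^n × 0.42 mg/kg).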

[3] = tested on: Mus musculus; experiment: Trypanocidal Activity at I.C.E. value 0.20 when administered subcutaneously.; assay type: functional
[4] = tested on: Mus musculus; experiment: Trypanocidal Activity at I.C.E. value 0.36 when administered perorally.; assay type: functional
[5] = tested on: Mus musculus; experiment: Trypanocidal Activity at I.C.E. value 0.43 when administered perorally.; assay type: functional
[6] = tested on: Mus musculus; experiment: Trypanocidal Activity at I.C.E. value 0.32 when administered subcutaneously.; assay type: functional
In short: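 Blood-stage T. rhodesiense infection came from a standard inoculum lethal to all untreated mice. Drug was given by subcutaneous injection to groups of five mice. Survival beyond 30 days counted as cure. […] Sub-curative doses scored 0, and data were normalized at each dose.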

[7] = tested on: Mus musculus; experiment: Trypanocidal Activity at I.C.E. value 0.61 when administered perorally.; assay type: functional
[8] = tested on: Mus musculus; experiment: Trypanocidal Activity at I.C.E. value 0.81 when administered subcutaneously.; assay type: functional; in short: as §1
[9] = tested on: Mus musculus; experiment: Trypanocidal Activity at I.C.E. value 0.93 when administered subcutaneously.; assay type: functional; in short: as §1
[10] = tested on: Mus musculus; experiment: Trypanocidal Activity at I.C.E. value 0.82 when administered subcutaneously.; assay type: functional; in short: as §1
[11] = tested on: Mus musculus; experiment: Fraction of mice that were cured after oral administration at a dose of 53 mg/kg and I.C.E. value of 0.56; assay type: functional
[12] = tested on: Mus musculus; experiment: Fraction of mice that were cured after oral administration at a dose of 6.6 mg/kg and I.C.E. value of 0.56; assay type: functional
[13] = tested on: Mus musculus; experiment: Fraction of mice that were cured after subcutaneous administration at a dose of 0.42 mg/kg and I.C.E. value of 0.82; assay type: functional
[14] = tested on: Mus musculus; experiment: Fraction of mice that were cured after subcutaneous administration at a dose of 0.83 mg/kg and I.C.E. value of 0.82; assay type: functional
[15] = tested on: Mus musculus; experiment: Fraction of mice that were cured after subcutaneous administration at a dose of 1.67 mg/kg and I.C.E. value of 0.82; assay type: functional
[16] = tested on: Mus musculus; experiment: Fraction of mice that were cured after subcutaneous administration at a dose of 106 mg/kg and I.C.E. value of 0.82; assay type: functional
[17] = tested on: Mus musculus; experiment: Fraction of mice that were cured after oral administration at a dose of 26 mg/kg and I.C.E. value of 0.56; assay type: functional
[18] = tested on: Mus musculus; experiment: Fraction of mice that were cured after oral administration at a dose of 3.3 mg/kg and I.C.E. value of 0.56; assay type: functional
[19] = tested on: Mus musculus; experiment: Fraction of mice that were cured after oral administration at a dose of 424 mg/kg and I.C.E. value of 0.56; assay type: functional
[20] = tested on: Mus musculus; experiment: Fraction of mice that were cured after oral administration at a dose of 0.42 mg/kg and I.C.E. value of 0.56; assay type: functional
[21] = tested on: Mus musculus; experiment: Fraction of mice that were cured after oral administration at a dose of 0.83 mg/kg and I.C.E. value of 0.56; assay type: functional
[22] = tested on: Mus musculus; experiment: Trypanocidal Activity at I.C.E. value 0.56 when administered perorally.; assay type: functional
[23] = tested on: Mus musculus; experiment: Fraction of mice that were cured after subcutaneous administration at a dose of 3.3 mg/kg and I.C.E. value of 0.82; assay type: functional
[24] = tested on: Mus musculus; experiment: Fraction of mice that were cured after subcutaneous administration at a dose of 424 mg/kg and I.C.E. value of 0.82; assay type: functional
[25] = tested on: Mus musculus; experiment: Fraction of mice that were cured after subcutaneous administration at a dose of 53 mg/kg and I.C.E. value of 0.82; assay type: functional
[26] = tested on: Mus musculus; experiment: Fraction of mice that were cured after subcutaneous administration at a dose of 6.6 mg/kg and I.C.E. value of 0.82; assay type: functional
[27] = tested on: Mus musculus; experiment: Curative activity of the Compound after oral administration at a dose of 0.42 mg/kg and I.C.E. value of 0.60; assay type: functional
[28] = tested on: Mus musculus; experiment: Curative activity of the Compound after oral administration at a dose of 0.83 mg/kg and I.C.E. value of 0.60; assay type: functional
[29] = tested on: Mus musculus; experiment: Curative activity of the Compound after oral administration at a dose of 1.67 mg/kg and I.C.E. value of 0.60; assay type: functional
[30] = tested on: Mus musculus; experiment: Curative activity of the Compound after oral administration at a dose of 106 mg/kg and I.C.E. value of 0.60; 10/10; assay type: functional
[31] = tested on: Mus musculus; experiment: Curative activity of the Compound after oral administration at a dose of 13 mg/kg and I.C.E. value of 0.60; 10/10; assay type: functional
[32] = tested on: Mus musculus; experiment: Curative activity of the Compound after oral administration at a dose of 212 mg/kg and I.C.E. value of 0.60; 5/5; assay type: functional
[33] = tested on: Mus musculus; experiment: Fraction of mice that were cured after subcutaneous administration at a dose of 13 mg/kg and I.C.E. value of 0.82; assay type: functional
[34] = tested on: Mus musculus; experiment: Fraction of mice that were cured after subcutaneous administration at a dose of 212 mg/kg and I.C.E. value of 0.82; assay type: functional
[35] = tested on: Mus musculus; experiment: Fraction of mice that were cured after subcutaneous administration at a dose of 26 mg/kg and I.C.E. value of 0.82; assay type: functional
[36] = tested on: Mus musculus; experiment: Curative activity of the Compound after Subcutaneous administration at a dose of 0.42 mg/kg and I.C.E. value of 0.82; 8/10; assay type: functional
[37] = tested on: Mus musculus; experiment: Curative activity of the Compound after oral administration at a dose of 53 mg/kg and I.C.E. value of 0.60; 5/5; assay type: functional
[38] = tested on: Mus musculus; experiment: Curative activity of the Compound after oral administration at a dose of 6.6 mg/kg and I.C.E. value of 0.60; 2/5; assay type: functional
[39] = tested on: Mus musculus; experiment: Curative activity of the Compound after Subcutaneous administration at a dose of 0.83 mg/kg and I.C.E. value of 0.82;20/20; assay type: functional
[40] = tested on: Mus musculus; experiment: Curative activity of the Compound after Subcutaneous administration at a dose of 1.67 mg/kg and I.C.E. value of 0.82; 19/20; assay type: functional
[41] = tested on: Mus musculus; experiment: Curative activity of the Compound after Subcutaneous administration at a dose of 106 mg/kg ( T-Toxic) and I.C.E. value of 0.82; 16/20 and 1 toxic; assay type: ADME, organism-based; parameters: dose 106 mg/kg, route subcutaneous; conditions: in vivo, sc
[42] = tested on: Mus musculus; experiment: Curative activity of the Compound after Subcutaneous administration at a dose of 212 mg/kg ( T-Toxic) and I.C.E. value of 0.82; 5/10 and 5 toxic; assay type: ADME, organism-based; parameters: dose 212 mg/kg, route subcutaneous; conditions: in vivo, sc
[43] = tested on: Mus musculus; experiment: Curative activity of the Compound after Subcutaneous administration at a dose of 26 mg/kg and I.C.E. value of 0.82; […]; assay type: functional
[44] = tested on: Mus musculus; experiment: Curative activity of the Compound after Subcutaneous administration at a dose of 3.3 mg/kg and I.C.E. value of 0.82; 10/10; assay type: functional
[45] = tested on: Mus musculus; experiment: Curative activity of the Compound after Subcutaneous administration at a dose of 424 mg/kg ( T-Toxic)and I.C.E. value of 0.82; 4/20 and 16 toxic; assay type: ADME, organism-based; parameters: dose 424 mg/kg, route subcutaneous; conditions: in vivo, sc
[46] = tested on: Mus musculus; experiment: Curative activity of the Compound after Subcutaneous administration at a dose of 53 mg/kg and I.C.E. value of 0.82; […]; assay type: functional
[47] = tested on: Mus musculus; experiment: Curative activity of the Compound after Subcutaneous administration at a dose of 53 mg/kg and I.C.E. value of 0.82; 9/10; assay type: functional
[48] = tested on: Mus musculus; experiment: Fraction of mice that were cured after oral administration at a dose of 1.67 mg/kg and I.C.E. value of 0.56; assay type: functional
[49] = tested on: Mus musculus; experiment: Fraction of mice that were cured after oral administration at a dose of 106 mg/kg and I.C.E. value of 0.56; assay type: functional
[50] = tested on: Mus musculus; experiment: Fraction of mice that were cured after oral administration at a dose of 13 mg/kg and I.C.E. value of 0.56; assay type: functional
[51] = tested on: Mus musculus; experiment: Fraction of mice that were cured after oral administration at a dose of 212 mg/kg and I.C.E. value of 0.56; assay type: functional
[52] = tested on: Mus musculus; experiment: Curative activity of the Compound after oral administration at a dose of 26 mg/kg and I.C.E. value of 0.60; 15/15; assay type: functional
[53] = tested on: Mus musculus; experiment: Curative activity of the Compound after oral administration at a dose of 3.3 mg/kg and I.C.E. value of 0.60;1/5; assay type: functional
[54] = tested on: Mus musculus; experiment: Curative activity of the Compound after oral administration at a dose of 424 mg/kg and I.C.E. value of 0.60; 10/10; assay type: functional
[55] = tested on: Trypanosoma brucei rhodesiense; experiment: In Vitro measurement of inhibition of Leucine uptake in cell culture of Trypanosoma rhodesiense.; assay type: functional; conditions: read-out: ID50 (the source's name)
In short: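 Trypanosomes harvested from infected rats, cultured 3 h with several concentrations of drug, usually 0.1–100 µg/mL. Radiolabeled L-leucine uptake measured. ID50 is the concentration in µg/mL giving 50% inhibition of incorporation.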

[56] = tested on: Trypanosoma brucei rhodesiense; experiment: In Vitro measurement of inhibition of thymidine uptake in cell culture of Trypanosoma rhodesiense.; assay type: functional; conditions: read-out: ID50 (the source's name)
In short: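 Parasites harvested from infected rats and incubated 3 h across a drug concentration series, usually 0.1–100 µg/mL. Incorporation of radiolabeled thymidine measured. ID50 is the concentration (µg/mL) producing 50% inhibition.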

## Cc1ccc(S(=O)(=O)O)cc1.Cc1ccc(S(=O)(=O)[O-])cc1.Cc1cccc2n1cc(/C=C/c1ccc(/C=N/NC(=N)N)cc1)[n+]2C
[1]
  CD50: 53 mg/kg
[2]
  CD50: 0.4 mg/kg

## Br.CN(C)C(=N)N/N=C/c1ccc(-c2c([N+](=O)[O-])n3ccccc3[n+]2C)cc1.[Br-]
[3]
  CD50: 0.8 mg/kg
[4]
  CD50: 53 mg/kg

## Br.C[n+]1c(-c2ccc(/C=N/NC(=N)N)cc2)c(Br)n2ccccc21.[Br-]
[5]
  CD50: 26 mg/kg
[6]
  CD50: 1.6 mg/kg

## Br.Cc1ccc2n(c1)cc(COc1ccc(/C=N/NC(=N)N)cc1)[n+]2C.[Br-]
[7]
  CD50: 6.6 mg/kg
[8]
  CD50: 0.2 mg/kg

## CCSc1ccc2n(c1)cc(-c1ccc(/C=N/NC(=N)N)cc1)[n+]2C.Cc1ccc(S(=O)(=O)O)cc1.Cc1ccc(S(=O)(=O)[O-])cc1
[9]
  CD50: 0.1 mg/kg

## Cc1ccc(S(=O)(=O)O)cc1.Cc1ccc(S(=O)(=O)[O-])cc1.Cc1ccc2n(c1)cc(-c1ccc(/C=N/NC(=N)N)cc1)[n+]2C
[10]
  CD50: 0.2 mg/kg
[11]
  Fraction cured: 1
[12]
  Fraction cured: 0.4
[13]
  Fraction cured: 0.8
[14]
  Fraction cured: 1
[15]
  Fraction cured: 0.95
[16]
  Fraction cured: 0.8
[17]
  Fraction cured: 1
[18]
  Fraction cured: 0.2
[19]
  Fraction cured: 1
[20]
  Fraction cured: 0
[21]
  Fraction cured: 0
[22]
  CD50: 6.6 mg/kg
[23]
  Fraction cured: 1
[24]
  Fraction cured: 0.2
[25]
  Fraction cured: 0.9
[26]
  Fraction cured: 1
[27]
  Survivors: 0
[28]
  Survivors: 0
[29]
  Survivors: 0
[30]
  Survivors: 10
[31]
  Survivors: 10
[32]
  Survivors: 5
[33]
  Fraction cured: 1
[34]
  Fraction cured: 0.5
[35]
  Fraction cured: 0.97
[36]
  Survivors: 8
[37]
  Survivors: 5
[38]
  Survivors: 2
[39]
  Survivors: 20
[40]
  Survivors: 19
[41]
  Survivors: 16
[42]
  Survivors: 5
[43]
  Survivors: 29
[44]
  Survivors: 10
[45]
  Survivors: 4
[46]
  Survivors: 9
[47]
  Survivors: 9
[48]
  Fraction cured: 0
[49]
  Fraction cured: 1
[50]
  Fraction cured: 1
[51]
  Fraction cured: 1
[52]
  Survivors: 15
[53]
  Survivors: 1
[54]
  Survivors: 10
[55]
  IC50: 0.5 µg/mL
[56]
  IC50: 0.4 µg/mL
